Each structure is given as a SMILES string. The source made the active and inactive calls. The rule behind the calls is not given here.

One test deals with Focal adhesion kinase 1 (Homo sapiens, UniProt Q05397). The test is described as follows: Inhibition of FAK (unknown origin) using ULight-poly GT as substrate after 1.6 hrs by TR-FRET assay. (In general: Time-resolved FRET reads energy transfer from a long-lived donor to a nearby acceptor.)
A short description of test [1]: Antiproliferative activity against human HCT116 cells after 48 hrs by WST-1 assay. The note with it: HCT-116, 48 h. Type of test: functional, cell-based. In outline: (§1)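 Exponentially growing cells in DMEM/10% FBS seeded at 5 × 10^3 per well, left overnight, then exposed 48 h to compounds diluted from DMSO; WST-1 added for 2 h, absorbance at 450 nm (reference 620 nm); viability as ratio to DMSO controls; three independent experiments, triplicate points; IC50 by nonlinear regression (log inhibitor vs normalized response, variable slope).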

In test [2] the test system is U-87MG ATCC. The test is described as follows: Antimigratory activity in human U87MG cells after 30 mins by boyden chamber assay. Type of test: functional, cell-based.
The subject of test [3] is MDA-MB-231. The test is described as follows: Antiproliferative activity against human MDA-MB-231 cells after 48 hrs by WST-1 assay. Type of test: functional, cell-based. The note with it: MDA-MB-231, 48 h. In outline: as §1
(Formazan colour is commonly taken as a measure of viable cells.)

The next test relates to U-87 MG. The test can be described thus: Reduction of cell adherence in human U87MG cells after 30 mins by toluidine blue staining-based […]. The note with it: U-87MG ATCC. Type of test: functional. In outline:
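U87-MG cells grown in 10% serum, trypsinised, diluted to 100 000 cells/mL in 10% serum medium, then treated 30 min with compound or DMSO. 20 000 cells per well allowed to attach 1 h. Fixed in 4% paraformaldehyde 30 min, stained with 0.1% toluidine blue in 4% PFA 30 min, washed, OD read at 620 nm for attached cells.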
Background: Flow cytometry measures light scatter and fluorescence of single cells or particles in a stream.

The subject of test [4] is MDA-MB-231. The test can be described thus: Inhibition of colony formation in human MDA-MB-231 cells after 2 weeks by crystal violet staining-based assay. Type of test: functional, cell-based. The note with it: for IC50: MDA-MB-231, 336 h. In outline: (§2)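 Seeding: 250 cells per well for HCT-116, 300 for U87MG, MDA-MB-231 and PC-3; incubated overnight, then exposed to a range of concentrations for 2 weeks. Fixed in 4% paraformaldehyde 30 min at room temperature, stained with 0.1% crystal violet. Colonies over 50 cells counted; colony formation rate calculated; IC50 by nonlinear regression.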

The nature of test [5]: (§3) Inhibition of colony formation in human HCT116 cells after 2 weeks by crystal violet staining-based assay. The note with it: HCT-116, 336 h. The format is functional, cell-based. In outline: as §2
A short description of test [6]: Antiproliferative activity against human U87MG cells after 48 hrs by WST-1 assay. Type of test: functional, cell-based, U-87MG ATCC. The note with it: U-87 MG. An outline of the steps:
as §1

A short description of test [7]: Antiproliferative activity against human PC3 cells after 48 hrs by WST-1 assay. Type of test: functional, cell-based. The note with it: PC-3, 48 h. An outline of the steps: as §1
The nature of test [8]: (§4) Inhibition of colony formation in human PC3 cells after 2 weeks by crystal violet staining-based assay. The format is functional, cell-based. The note with it: PC-3, 336 h. An outline of the steps:
as §2

Test [9] has as its system U-87MG ATCC. The test can be described thus: Antimigratory activity in human U87MG cells at 4 uM […] by transwell membrane assay. The format is functional, cell-based.
Test [10] can be described thus: (§5) Inhibition of colony formation in human U87MG cells after 2 weeks by crystal violet staining-based assay. Type of test: functional, cell-based, U-87MG ATCC. The note with it: U-87 MG, 336 h. In outline: as §2
For another test, the system named is HCT-116. Described as §3. The format is functional, cell-based. An outline of the steps:
as §2

The test system of test [11] is U-87MG ATCC. The test is described as follows: Antimigratory activity in human U87MG cells at 2 uM […] by transwell membrane assay. The format is functional, cell-based.
In another test the test system is PC-3. Described as §4. Type of test: functional, cell-based. In outline: as §2
Test [12] relates to U-87MG ATCC. The test is described as §5. Type of test: functional, cell-based. An outline of the steps: as §2

Sequence of Focal adhesion kinase 1 (Q05397 whole entry): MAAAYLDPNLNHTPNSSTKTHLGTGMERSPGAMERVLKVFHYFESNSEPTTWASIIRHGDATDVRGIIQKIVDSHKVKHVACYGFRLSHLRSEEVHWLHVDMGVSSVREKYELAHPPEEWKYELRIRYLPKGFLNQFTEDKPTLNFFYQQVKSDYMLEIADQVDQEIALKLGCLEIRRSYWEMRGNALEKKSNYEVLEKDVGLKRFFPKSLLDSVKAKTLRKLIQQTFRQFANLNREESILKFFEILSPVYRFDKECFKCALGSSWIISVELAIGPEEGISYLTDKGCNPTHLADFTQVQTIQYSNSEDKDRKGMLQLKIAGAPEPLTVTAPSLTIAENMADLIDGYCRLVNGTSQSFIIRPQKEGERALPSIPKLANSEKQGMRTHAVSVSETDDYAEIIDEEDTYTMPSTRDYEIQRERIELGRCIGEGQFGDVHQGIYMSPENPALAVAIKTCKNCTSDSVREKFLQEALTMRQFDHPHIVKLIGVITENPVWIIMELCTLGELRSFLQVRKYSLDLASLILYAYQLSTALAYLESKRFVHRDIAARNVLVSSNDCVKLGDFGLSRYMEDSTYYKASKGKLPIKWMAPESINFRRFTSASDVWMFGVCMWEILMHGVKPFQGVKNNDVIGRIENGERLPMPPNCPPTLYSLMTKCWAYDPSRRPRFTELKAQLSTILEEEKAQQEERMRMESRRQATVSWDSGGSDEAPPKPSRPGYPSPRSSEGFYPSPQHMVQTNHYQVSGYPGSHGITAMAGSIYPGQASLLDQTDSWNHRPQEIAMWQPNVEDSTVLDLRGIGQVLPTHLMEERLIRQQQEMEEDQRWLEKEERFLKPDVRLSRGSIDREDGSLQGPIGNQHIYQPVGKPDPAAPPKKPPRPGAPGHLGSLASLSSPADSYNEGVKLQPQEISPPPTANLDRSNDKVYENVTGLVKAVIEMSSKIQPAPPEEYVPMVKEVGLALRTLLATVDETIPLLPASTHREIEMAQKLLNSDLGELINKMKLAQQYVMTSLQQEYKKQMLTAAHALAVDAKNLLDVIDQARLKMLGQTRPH

As for `COC(=O)c1ccccc1Nc1nc(Nc2ccc(CN)cc2)nc2nccn12`, inhibition on Focal adhesion kinase 1 was half-maximal at 240 nM (IC50).
On to `COC(=O)c1cccc(Nc2nc(Nc3cc(OC)c(OC)c(OC)c3)n3ccnc3n2)c1`, for which the IC50 (as a rule, the concentration that gives 50% inhibition) against Focal adhesion kinase 1 was 1200 nM.
The same measure, in the same setting: the same measure for `COC(=O)c1ccccc1Nc1nc(Nc2ccc(N3CCOCC3)cc2OC)n2ccnc2n1`: 570 nM; for `C=COC(=O)NCc1ccc(Nc2nc(Nc3ccccc3C(=O)OC)n3ccnc3n2)cc1`: 500 nM; for `CNC(=O)c1ccccc1Nc1nc(Nc2cc(OC)c(OC)c(OC)c2)n2ccnc2n1`: 310 nM.
Turning to `CNC(=O)c1ccccc1Nc1nc(Nc2cc(OC)c(OC)c(OC)c2)nc2nccn12`, the IC50 in test [1] was 950 nM; with MDA-MB-231 [3], greater than 10000 nM; in the test with MDA-MB-231 [4] it was 3900 nM; in test [5] it was 760 nM; in [6], 4200 nM; against Focal adhesion kinase 1, 230 nM. Moreover, the figures for the IC50 in [7], in test [8] and in [10] were 350 nM, 990 nM and 220 nM, respectively. The Activity result with U-87MG ATCC [2] and in the test on U-87 MG was “Dose-dependent effect” each time. In addition, the result in the test with U-87MG ATCC [9] was Active.
As for `CNC(=O)c1ccccc1Nc1nc(Nc2ccc(CN)cc2)n2ccnc2n1`, inhibition on Focal adhesion kinase 1 was half-maximal at 220 nM (IC50).
Still for that read-out and setting: with `C=COC(=O)NCc1ccc(Nc2nc(Nc3ccccc3C(=O)OC)nc3nccn23)cc1` the figure was 1050 nM.
`CNC(=O)c1ccccc1Cc1nc(Nc2cc(OC)c(OC)c(OC)c2)nc2nccn12` gave an IC50 at Focal adhesion kinase 1 of 180 nM.
On to `CS(=O)(=O)Nc1ccccc1Nc1nc(Nc2ccc(C#N)cc2)n2ccnc2n1`, for which the half-maximal inhibitory concentration (IC50) at Focal adhesion kinase 1 turned out to be 1730 nM.
The molecule `COC(=O)c1ccccc1Nc1nc(Nc2ccc(N3CCOCC3)cc2OC)nc2nccn12` returned an IC50 against Focal adhesion kinase 1 of 370 nM.
As to `CNC(=O)c1ccccc1Nc1nc(Nc2ccc(C#N)cc2)nc2nccn12`, the IC50 at Focal adhesion kinase 1 came out at 710 nM.
Regarding `CNC(=O)c1ccccc1Nc1nc(Nc2ccc(N3CCOCC3)cc2OC)n2ccnc2n1`, the IC50 on Focal adhesion kinase 1 stood at 510 nM.
Turning to `COC(=O)c1cccc(Nc2nc(Nc3cc(OC)c(OC)c(OC)c3)nc3nccn23)c1`, the midpoint of inhibition on Focal adhesion kinase 1, the IC50, lay at 870 nM.
On the same count and under the same terms, the same measure for `CNC(=O)c1ccccc1Nc1nc(Nc2ccc(C#N)cc2)n2ccnc2n1`: 1120 nM.
For the molecule `CNC(=O)c1ccccc1Nc1nc(Nc2ccc(N3CCOCC3)cc2OC)nc2nccn12`, the 50% inhibitory concentration (IC50) in test [1] is 340 nM; in the test with MDA-MB-231 [3] it was greater than 10000 nM; with MDA-MB-231 [4], greater than 10000 nM; in test [5], 20 nM; in test [6], 2310 nM; on Focal adhesion kinase 1, 330 nM. Moreover, the IC50 is 270 nM in test [7], 630 nM in test [8] and 1400 nM in test [10]. Besides, the Activity entry in the test on U-87MG ATCC [2] and in the test on U-87 MG was “Dose-dependent effect” in each case. Moreover, the inhibition entry in the test on MDA-MB-231 [4], in the test with HCT-116, in the test with PC-3 and in the test on U-87MG ATCC [12] was “Dose-dependent effect” each time. Further, in the test with U-87MG ATCC [11], the outcome was Active.
As for `COC(=O)c1ccccc1Nc1nc(Nc2cc(OC)c(OC)c(OC)c2)nc2nccn12`, inhibition against Focal adhesion kinase 1 was half-maximal at 280 nM (IC50).
Molecule `COC(=O)c1ccccc1Cc1nc(Nc2cc(OC)c(OC)c(OC)c2)nc2nccn12` registered an IC50 at Focal adhesion kinase 1 of 370 nM.
In turn, `COc1cc(NC2=Nc3nccn3C(Cc3ccccc3NC(C)=O)N2)cc(OC)c1OC` (stereo not given) gave an IC50 on Focal adhesion kinase 1 of 8910 nM.
On the same count and under the same terms, with `COC(=O)c1ccccc1Nc1nc(Nc2ccc(CN)cc2)n2ccnc2n1` the figure was 280 nM; with `CS(=O)(=O)Nc1ccccc1Nc1nc(Nc2ccc(C#N)cc2)nc2nccn12`, 920 nM; with `C=COC(=O)NCc1ccc(Nc2nc(Nc3ccccc3C(=O)NC)nc3nccn23)cc1`, 880 nM.
In the case of `COc1cc(Nc2nc(Cc3ccccc3NS(C)(=O)=O)nc3nccn23)cc(OC)c1OC`, the IC50 against Focal adhesion kinase 1 was 840 nM.
The same measure, in the same setting: with `COC(=O)c1ccccc1Nc1nc(Nc2cc(OC)c(OC)c(OC)c2)n2ccnc2n1` the figure was 570 nM.

Values taken from ChEMBL document CHEMBL3392964, “Design, synthesis, and evaluation of novel imidazo[1,2-a][1,3,5]triazines and their derivatives as focal adhesion kinase inhibitors with antitumor activity” (J Med Chem, 2015).
